In ChEMBL document CHEMBL1143127 (Bioorg Med Chem, 2008):
Activity calls are given as the source filed them. No cut-off for these calls is given here.

T1: 17-beta-hydroxysteroid dehydrogenase type 1 (Homo sapiens, UniProt P14061)
T1 sequence (P14061 whole entry): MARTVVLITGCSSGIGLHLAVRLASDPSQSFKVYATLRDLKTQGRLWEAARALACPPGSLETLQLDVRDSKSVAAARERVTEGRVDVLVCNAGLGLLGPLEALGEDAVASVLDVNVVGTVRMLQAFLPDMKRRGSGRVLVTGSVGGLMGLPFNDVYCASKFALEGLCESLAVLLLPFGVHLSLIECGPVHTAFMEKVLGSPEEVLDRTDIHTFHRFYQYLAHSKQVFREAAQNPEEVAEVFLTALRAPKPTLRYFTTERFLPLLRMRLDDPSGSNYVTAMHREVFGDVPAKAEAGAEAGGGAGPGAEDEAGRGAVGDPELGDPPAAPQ

T2: 17-beta-hydroxysteroid dehydrogenase type 2 (Homo sapiens) (UniProt P37059)
T2 sequence (whole entry): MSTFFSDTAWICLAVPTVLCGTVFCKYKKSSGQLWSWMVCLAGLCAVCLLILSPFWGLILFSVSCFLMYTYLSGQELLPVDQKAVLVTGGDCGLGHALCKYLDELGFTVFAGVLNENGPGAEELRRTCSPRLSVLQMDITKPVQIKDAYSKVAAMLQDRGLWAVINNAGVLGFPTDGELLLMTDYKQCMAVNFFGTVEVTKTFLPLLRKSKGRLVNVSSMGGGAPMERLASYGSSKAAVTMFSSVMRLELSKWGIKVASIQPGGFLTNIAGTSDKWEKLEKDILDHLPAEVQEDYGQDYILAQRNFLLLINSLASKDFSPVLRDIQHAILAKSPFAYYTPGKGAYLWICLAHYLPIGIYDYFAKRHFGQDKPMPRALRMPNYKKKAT

B1: 17-beta-hydroxysteroid dehydrogenase type 1 (Homo sapiens), P14061 (protein)
chain: T1 sequence (P14061 whole entry)

Experiments:
[1] = system: MCF7; experiment: Reversal of estrogen-induced proliferation in estrogen-sensitive human MCF7 cells at 0.5 uM after 8 days relative to control; type: functional, cell-based
Method in brief: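 Antiestrogenic test: MCF-7 cells plated in phenol red-free DME-F12 with charcoal-stripped FBS; two days later incubated 8 days with E₂ (0.1 nM) plus compound (0.5 μM), pure antiestrogen EM-139 (0.5 μM) as reference, medium changed every second day. CellTiter 96 Aqueous read-out; triplicate, mean ± SEM.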

[2] = system: T47D; experiment: Antiproliferative activity against estrogen receptor positive human T47D cells at 0.01 uM after 8 days relative to control; type: functional, cell-based
Method in brief: (§1)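 Estrogen-starved cells, resuspended in phenol red-free medium (RPMI for T-47D, DME-F12 for MCF-7) with insulin (50 ng/mL) and 5% dextran-coated charcoal-treated FBS, seeded 3000 cells/well. After 48 h medium replaced with compound dilutions (0.01, 0.1, 1 μM), renewed every 2 days for 8 days. Growth read by CellTiter 96 Aqueous assay; control = 100%; triplicate, mean ± SEM.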

[3] = system: T47D; experiment: Antiproliferative activity against estrogen receptor positive human T47D cells at 0.1 uM after 8 days relative to control; type: functional, cell-based; method in brief: as §1
[4] = system: T47D; experiment: Antiproliferative activity against estrogen receptor positive human T47D cells at 1 uM after 8 days relative to control; type: functional; method in brief: as §1
[5] = system: MCF7; experiment: Antiproliferative activity against estrogen receptor positive human MCF7 cells at 0.1 uM after 8 days relative to control; type: functional; method in brief: as §1
[6] = biological target: T1, 17-beta-hydroxysteroid dehydrogenase type 1; experiment: Inhibition of 17beta-HSD1 in human T47D cells assessed as inhibition of transformation of [14C]-estrone into [14C]estrogen; type: cell-based
[7] = system: T47D; experiment: Reduction of estrone-induced human T47D cell growth at 0.5 uM after 8 days relative to control; type: functional; parameters: scale not given: the % may be the effect or the level left
Method in brief: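 T-47D cells in estrogen-free phenol red-free RPMI with insulin and 5% charcoal-stripped FBS, grown 8 days with E₁ (0.01, 0.1, 1 or 5 nM) plus inhibitor (0.05–1 μM), medium changed every 2 days. Proliferation by CellTiter 96 Aqueous assay; growth without E₁ and inhibitor = 100%. Triplicate, mean ± SEM; Duncan–Kramer test.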

[8] = biological target: T2, 17-beta-hydroxysteroid dehydrogenase type 2 (Homo sapiens); experiment: Inhibition of 17beta-HSD2 over-expressed in HEK293 cells assessed as inhibition of transformation of [14C]-estrogen into [14C]-estrone at 10 uM; type: cell-based
[9] = substrate: C[C@]12CC[C@@H]3c4ccc(O)cc4CC[C@H]3[C@@H]1CCC2=O
[10] = substrate: C[C@]12CC[C@@H]3c4ccc(O)cc4CC[C@H]3[C@@H]1CC[C@@H]2O

Molecule | Activity [1] | Activity [2] | Activity [3] | Activity [4] [%] | Activity [5] [%] | IC50 [6] [nM] | further results
CCCCN(C)C(=O)CCCCCCCCCC[C@@H]1Cc2cc(O)ccc2[C@H]2CC[C@]3(C)[C@@H](O)[C@H](Cl)C[C@H]3[C@H]12 | Active | – | – | – | – | – | –
C[C@]12CC[C@@H]3c4ccccc4CC[C@H]3[C@@H]1C[C@H](Cc1cccc(C(N)=O)c1)[C@@H]2O | – | inactive | inactive | 47 | 31 | – | –
C[C@]12CC[C@@H]3c4ccc(O)cc4CC[C@H]3[C@@H]1C[C@H](Cc1cccc(C(N)=O)c1)[C@@H]2O | inactive | – | – | – | – | 44 | Activity [7]: 62%; Activity [8]: inactive
COc1cc2c(cc1O)CC[C@@H]1[C@@H]2CC[C@]2(C)[C@@H](O)[C@@H](Cc3cccc(C(N)=O)c3)C[C@@H]12 | – | inactive | inactive | 41 | 21 | – | –
C[C@]12CC[C@@H]3c4ccc(O)cc4CC[C@H]3[C@@H]1C[C@H](Cc1cccc(C(N)=O)c1)C2=O | – | – | – | – | – | 171 | –
B1 | – | – | – | – | – | – | Km [9]: 0.03 µM; Km [10]: 4.6 µM
